Data from ChEMBL document CHEMBL1126705, “16 beta-([18F]fluoro)estrogens: systematic investigation of a new series of fluorine-18-labeled estrogens as potential imaging agents for estrogen-receptor-positive breast tumors” (J Med Chem, 1993).

Key:
[1] = Partition coefficient (logP); assay type: physicochemical; settings: octanol/water
Summary of the method: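 Octanol/water log P estimated from log k'w measured by reversed-phase HPLC (Minick method) on a C8 silica column.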

[2] = target: T1, Estrogen receptor (Rattus norvegicus) (UniProt P06211+Q62986)
Rattus norvegicus [3] = assay: Tested in vivo for the biodistribution in rat liver after 3 hours following an intravenous dose of 120 microCi of drug in 10%ethanol saline; assay type: ADME, organism-based
Summary of the method: (§1)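 Immature (25-day-old) female Sprague-Dawley rats, ether-anesthetized, given the fluorine-18-labeled estrogen by femoral vein injection in 10% ethanol saline. […] Other groups were killed by decapitation at 1 or 3 h. Blood and organs were weighed and gamma-counted. Data are % injected dose/g, mean ± SD, typically n = 5 per group.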

Rattus norvegicus [4] = assay: Tested in vivo for the biodistribution in rat kidney at 1 hour after intravenous dose of 120 microCi of drug in 10%ethanol saline; assay type: ADME, organism-based
Summary of the method: (§2)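 Female Sprague-Dawley rats (25 days old, 40 g) under ether received 120 μCi of tracer iv (femoral vein; effective specific activity 1306 Ci/mmol) in 10% ethanol saline. They were decapitated at 1 h (n = 6) or 3 h (n = 5). Tissues were weighed and gamma-counted, reported as % injected dose/g, mean ± SD.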

Rattus norvegicus [5] = assay: Tested in vivo for the biodistribution in rat uterus at 1 hour after intravenous dose of 120 microCi of the drug and 15 micro g of estradiol; assay type: ADME, organism-based; summary of the method: as §1
[6] = target: T1, Estrogen receptor (Rattus norvegicus); remark: listed apart in the source
Rattus norvegicus [7] = assay: Tested in vivo for the biodistribution in rat uterus/blood after 3 hours following an intravenous dose of 120 microCi of drug in 10%ethanol saline; assay type: ADME, organism-based
Summary of the method: (§3)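 Female Sprague-Dawley rats, 25 days old (~40–53 g), ether-anesthetized, given the 18F-labeled estrogen iv via femoral vein in 10% ethanol saline. […] Others were sacrificed by decapitation at 1 or 3 h. Blood and organs were excised, weighed and gamma counted as % injected dose/g, mean ± SD, typically n = 5 (4–6).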

Rattus norvegicus [8] = assay: Tested in vivo for the biodistribution in rat uterus/blood at 1 hour after intravenous dose of 120 microCi of the drug and 15 ug of estradiol; assay type: ADME, organism-based; summary of the method: as §3
Rattus norvegicus [9] = assay: Tested in vivo for the biodistribution in rat liver at 1 hour after intravenous dose of 120 microCi of drug in 10%ethanol saline; assay type: ADME, organism-based; summary of the method: as §1
Rattus norvegicus [10] = assay: Tested in vivo for the biodistribution in rat uterus at 1 hour after intravenous dose of 120 microCi of drug in 10%ethanol saline; assay type: ADME, organism-based; summary of the method: as §1
Rattus norvegicus [11] = assay: Tested in vivo for the biodistribution in rat muscle at 1 hour after intravenous dose of 120 microCi of drug in 10%ethanol saline; assay type: ADME, organism-based, Muscle tissue; summary of the method: as §1
Rattus norvegicus [12] = assay: Tested in vivo for the biodistribution in rat muscle after 3 hours following an intravenous dose of 120 microCi of drug in 10%ethanol saline; assay type: ADME, organism-based, Muscle tissue; summary of the method: as §1
Rattus norvegicus [13] = assay: Tested in vivo for the biodistribution in rat uterus/muscle at 1 hour after intravenous dose of 120 microCi of the drug and 15 micro g of estradiol; assay type: ADME, organism-based, Muscle tissue; summary of the method: as §3
Rattus norvegicus [14] = assay: Tested in vivo for the biodistribution in blood of female rat after 3 hours following an intravenous dose of 120 microCi of drug in 10%ethanol saline; assay type: ADME, organism-based; summary of the method: as §2
Rattus norvegicus [15] = assay: Tested in vivo for the biodistribution in rat uterus/blood at 1 hour after intravenous dose of 120 microCi of drug in 10%ethanol saline; assay type: ADME, organism-based; summary of the method: as §3
Rattus norvegicus [16] = assay: Tested in vivo for the biodistribution in rat liver at 1 hour after intravenous dose of 120 microCi of the drug and 15 u g of estradiol; assay type: ADME, organism-based; summary of the method: as §1
Rattus norvegicus [17] = assay: Tested in vivo for the biodistribution in rat kidney after 3 hours following an intravenous dose of 120 microCi of drug in 10%ethanol saline; assay type: ADME, organism-based; summary of the method: as §2
Rattus norvegicus [18] = assay: Tested in vivo for the biodistribution in rat ovaries at 1 hour after intravenous dose of 120 microCi of the drug and 15 ug of estradiol; assay type: ADME, organism-based, Female gonad; summary of the method: as §1
Rattus norvegicus [19] = assay: Tested in vivo for the biodistribution in rat uterus after 3 hours following an intravenous dose of 120 microCi of drug in 10%ethanol saline; assay type: ADME, organism-based; summary of the method: as §1
Rattus norvegicus [20] = assay: Tested in vivo for the biodistribution in rat muscle at 1 hour after intravenous dose of 120 microCi of the drug and 15 ug of estradiol; assay type: ADME, organism-based, Muscle tissue; summary of the method: as §1
Rattus norvegicus [21] = assay: Tested in vivo for the biodistribution in rat ovaries after 3 hours following an intravenous dose of 120 microCi of drug in 10%ethanol saline; assay type: ADME, organism-based, Female gonad; summary of the method: as §1
Rattus norvegicus [22] = assay: Tested in vivo for the biodistribution in rat bone after 3 hours following an intravenous dose of 120 microCi of drug in 10%ethanol saline; assay type: ADME, organism-based, Bone element; summary of the method: as §2
Rattus norvegicus [23] = assay: Tested in vivo for the biodistribution in rat ovaries at 1 hour after intravenous dose of 120 microCi of drug in 10%ethanol saline; assay type: ADME, organism-based, Female gonad; summary of the method: as §1
[24] = target: T2, Sex hormone-binding globulin (Homo sapiens) (UniProt P04278); assay: Relative binding affinity against sex steroid binding protein (SBP)
T2 sequence (whole entry): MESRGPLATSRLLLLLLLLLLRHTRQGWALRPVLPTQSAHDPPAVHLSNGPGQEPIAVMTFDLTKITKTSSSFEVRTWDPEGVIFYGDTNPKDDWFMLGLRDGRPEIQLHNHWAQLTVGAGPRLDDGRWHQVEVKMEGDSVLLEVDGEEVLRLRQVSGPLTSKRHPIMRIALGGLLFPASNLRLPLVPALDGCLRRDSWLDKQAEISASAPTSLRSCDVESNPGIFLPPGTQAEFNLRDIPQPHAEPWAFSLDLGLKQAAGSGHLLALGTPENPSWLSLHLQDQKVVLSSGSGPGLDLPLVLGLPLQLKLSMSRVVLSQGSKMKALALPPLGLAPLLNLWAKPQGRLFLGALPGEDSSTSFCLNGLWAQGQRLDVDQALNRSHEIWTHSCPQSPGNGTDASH

Rattus norvegicus [25] = assay: Tested in vivo for the biodistribution in rat bone at 1 hour after intravenous dose of 120 microCi of drug in 10%ethanol saline; assay type: ADME, organism-based, Bone element; summary of the method: as §2
Rattus norvegicus [26] = assay: Tested in vivo for the biodistribution in rat fat after 3 hours following an intravenous dose of 120 microCi of drug in 10%ethanol saline; assay type: ADME, organism-based, Adipose tissue; summary of the method: as §2
Rattus norvegicus [27] = assay: Tested in vivo for the biodistribution in blood of female rat at 1 hour after intravenous dose of 120 microCi of the drug and 15 u g of estradiol; assay type: ADME, organism-based
[28] = target: T3, Alpha-fetoprotein (Rattus norvegicus) (UniProt P02773); assay: Relative binding affinity for Alphafetoprotein
T3 sequence (whole entry): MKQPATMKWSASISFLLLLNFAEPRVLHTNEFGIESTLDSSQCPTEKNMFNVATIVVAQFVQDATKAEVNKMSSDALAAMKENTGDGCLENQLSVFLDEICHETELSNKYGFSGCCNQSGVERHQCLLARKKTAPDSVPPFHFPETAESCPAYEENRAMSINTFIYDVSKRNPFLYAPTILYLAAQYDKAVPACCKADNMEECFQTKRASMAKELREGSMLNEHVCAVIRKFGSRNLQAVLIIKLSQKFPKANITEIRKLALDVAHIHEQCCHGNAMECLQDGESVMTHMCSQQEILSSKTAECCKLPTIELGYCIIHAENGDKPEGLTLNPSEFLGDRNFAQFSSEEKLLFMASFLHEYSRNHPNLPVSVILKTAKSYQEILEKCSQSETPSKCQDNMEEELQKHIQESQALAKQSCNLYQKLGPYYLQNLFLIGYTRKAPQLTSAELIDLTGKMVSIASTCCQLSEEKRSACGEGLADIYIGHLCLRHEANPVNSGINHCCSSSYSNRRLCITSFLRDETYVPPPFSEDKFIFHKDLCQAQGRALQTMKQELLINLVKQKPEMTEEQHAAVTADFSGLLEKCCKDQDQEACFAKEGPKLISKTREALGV

Rattus norvegicus [29] = assay: Tested in vivo for the biodistribution in blood of female rat at 1 hour after intravenous dose of 120 microCi of drug in 10%ethanol saline; assay type: ADME, organism-based; summary of the method: as §2
Rattus norvegicus [30] = assay: Tested in vivo for the biodistribution in rat fat at 1 hour after intravenous dose of 120 microCi of drug in 10%ethanol saline; assay type: ADME, organism-based, Adipose tissue; summary of the method: as §2
Rattus norvegicus [31] = assay: Tested in vivo for the biodistribution in rat uterus/muscle after 3 hours following an intravenous dose of 120 microCi of drug in 10%ethanol saline; assay type: ADME, organism-based, Muscle tissue; summary of the method: as §3
Rattus norvegicus [32] = assay: Tested in vivo for the biodistribution in rat uterus/muscle at 1 hour after intravenous dose of 120 microCi of drug in 10%ethanol saline; assay type: ADME, organism-based, Muscle tissue; summary of the method: as §3
Rattus norvegicus [33] = assay: Tested in vivo for the biodistribution in rat fat at 1 hour after intravenous dose of 120 microCi of the drug and 15 micro g of estradiol; assay type: ADME, organism-based, Adipose tissue
Rattus norvegicus [34] = assay: Tested in vivo for the biodistribution in rat bone at 1 hour after intravenous dose of 120 microCi of the drug and 15 ug of estradiol; assay type: ADME, organism-based, Bone element
Rattus norvegicus [35] = assay: Tested in vivo for the biodistribution in rat kidney at 1 hour after intravenous dose of 120 microCi of the drug and 15 u g of estradiol; assay type: ADME, organism-based

- logP [1]: 2.81
- BSI [2]: 19
- Injected (dose/g) (Rattus norvegicus [3]): 1.483%
- Injected (Rattus norvegicus [4]): 2.051%
- Injected (Rattus norvegicus [5]): 1.257%
- NSB [6]: 0.63
- Injected (Rattus norvegicus [7]): 2.273%
- Injected (Rattus norvegicus [8]): 0.857%
- Injected (dose/g) (Rattus norvegicus [9]): 2.957%
- Injected (Rattus norvegicus [10]): 4.994%
- Injected (dose/g) (Rattus norvegicus [11]): 0.402%
- Injected (dose/g) (Rattus norvegicus [12]): 0.151%
- Injected (Rattus norvegicus [13]): 2.685%
- Injected (Rattus norvegicus [14]): 0.534%
- Injected (dose/g) (Rattus norvegicus [15]): 5.631%
- Injected (Rattus norvegicus [16]): 3.771%
- Injected (Rattus norvegicus [17]): 0.821%
- Injected (dose/g) (Rattus norvegicus [18]): 1.189%
- Injected (Rattus norvegicus [19]): 1.176%
- Injected (Rattus norvegicus [20]): 0.466%
- Injected (Rattus norvegicus [21]): 0.615%
- Injected (dose/g) (Rattus norvegicus [22]): 1.201%
- Injected (dose/g) (Rattus norvegicus [23]): 1.91%
- relative binding affinity (RBA) [24]: 8.9
- Injected (dose/g) (Rattus norvegicus [25]): 1.008%
- Injected (Rattus norvegicus [26]): 0.131%
- Injected (Rattus norvegicus [27]): 1.486%
- relative binding affinity (RBA) [28]: 20
- Injected (Rattus norvegicus [29]): 0.949%
- Injected (Rattus norvegicus [30]): 0.31%
- Injected (Rattus norvegicus [31]): 9.05%
- Injected (Rattus norvegicus [32]): 15.22%
- Injected (dose/g) (Rattus norvegicus [33]): 0.391%
- Injected (Rattus norvegicus [34]): 1.216%
- Injected (dose/g) (Rattus norvegicus [35]): 3.388%
Compound: C[C@]12CC[C@@H]3c4ccc(O)cc4CC[C@H]3[C@@H]1C[C@H](F)[C@@H]2O
